Assay results as given in ChEMBL document CHEMBL1122793, “Synthesis, characterization, and properties of a group of platinum (IV) complexes” (J Med Chem, 1984).

How the values were obtained:
Type in all cases: functional, cell-based
Conditions in all cases: Mus musculus
[1] = system: L1210; assay: Compound was evaluated for antitumor activity against 10e 6 L1210 cells implanted intraperitoneally into mice after treatment on days 1-5 (maximum percentage toxicity)
Method in brief: (§1)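 Mice were implanted ip with 10⁶ L1210 ascites cells and treated ip on days 1-5, with the dose given in mg/kg per injection. Groups had six mice each. The read-out was the optimal dose and the maximum percent T/C, as defined in ref 9.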

[2] = system: L1210; assay: Compound was evaluated for antitumor activity against 10e 6 L1210 cells implanted intraperitoneally into mice after treatment on days 1-5; method in brief: as §1
[3] = system: L1210; assay: Compound was evaluated for antitumor activity against 10e 6 L1210 cells implanted intraperitoneally into mice after treatment on day 1(maximum percentage toxicity)
Method in brief: (§2)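 Mice received 10⁶ L1210 ascites cells ip and were treated ip on day 1 only. Treatment groups had six mice. The optimal dose was recorded in mg/kg, and activity was recorded as the maximum percent T/C, as defined in ref 9.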

[4] = system: L1210; assay: Compound was evaluated for antitumor activity against 10e 6 L1210 cells implanted intraperitoneally into mice after treatment on day 1; method in brief: as §2
[5] = system: L1210; assay: Compound was evaluated for antitumor activity against 10e 6 L1210 cells implanted intraperitoneally into mice after treatment on days 1-9 (maximum percentage toxicity)
[6] = system: L1210; assay: Compound was evaluated for antitumor activity against 10e 6 L1210 cells implanted intraperitoneally into mice after treatment on day 1(reference 9); method in brief: as §2
[7] = system: L1210; assay: Compound was evaluated for antitumor activity against 10e 6 L1210 cells implanted intraperitoneally into mice after treatment on day 1(maximum percentage toxicity)(reference 9); method in brief: as §2
[8] = system: L1210; assay: Compound was evaluated for antitumor activity against 10e 6 L1210 cells implanted intraperitoneally into mice after treatment on days 1-9

In the case of Dichloro-dibromo-diammonium platinum, the T/C [1] is reported as 129%, the Optimal dose [2] is reported as 0.75 mg/kg and the T/C [3] is reported as 136%. For the same substance, the Optimal dose [4] was 12 mg/kg.
Tetrachloro-diammonium platinum gave a T/C [1] of 114%, an Optimal dose [2] of 4 mg/kg and a T/C [3] of 121%. It also gave an Optimal dose [4] of 32 mg/kg.
In the case of Dichloro-diammonium-platinum, the T/C [1] is reported as 157%, the T/C [5] is reported as 193% and the Optimal dose [2] is reported as 12 mg/kg. For the same substance, the T/C [3] was 150%, the Optimal dose [4] was 48 mg/kg and the Optimal dose [6] was 120 mg/kg. The T/C [7] was 164% and the Optimal dose [8] was 20 mg/kg.
